From PubChem BioAssay
Sampled rows, rich in hits. Any-hit rate of the full collection: about 0.55%.
OXTR potentiator = human OXTR potentiation; P30559; CHO-OTR cells, Fluo-8 calcium fluorescence, potentiator mode; 0% = oxytocin EC15, 100% = EC100; activation, % at 3 µM; 0.061% of 320,000 active; AID 2445;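 active = activation above that plate's cutoff, the mean activation of tested compounds plus 3 SD, cut at about 6.6% in these data, passing the limit was not always enough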
Target sequence (P30559 whole entry, looked up): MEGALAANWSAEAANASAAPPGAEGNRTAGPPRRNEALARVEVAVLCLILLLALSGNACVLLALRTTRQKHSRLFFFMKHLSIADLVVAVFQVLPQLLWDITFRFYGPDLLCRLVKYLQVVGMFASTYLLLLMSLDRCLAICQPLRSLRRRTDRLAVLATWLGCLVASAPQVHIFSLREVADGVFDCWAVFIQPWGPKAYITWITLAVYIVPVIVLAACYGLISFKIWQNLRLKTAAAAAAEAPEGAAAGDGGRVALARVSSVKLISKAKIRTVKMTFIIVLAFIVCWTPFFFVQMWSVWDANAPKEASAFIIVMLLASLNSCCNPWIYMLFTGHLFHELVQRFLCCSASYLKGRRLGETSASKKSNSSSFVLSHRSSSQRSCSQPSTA
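Assay system: CHO-OTR cells, human receptor / Also added: oxytocin at about EC15, sub-maximal agonist stimulus / Dosing: single dose, 3.0 µM nominal final compound concentration / Incubation: 6 min pre-incubation, 100 s read / Technique: Fluo-8 calcium dye fluorescence / Read-out: % activation vs EC15 and EC100 oxytocin / Benchmarks: EC15 oxytocin low, 75 nM oxytocin high / Replicates: singlicate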
TRPN1 ag = zebrafish TRPN1 (NompC) channel agonism | HEK293 zebrafish TRPN1-YFP, Fluo-8 calcium fluorescence; 100% = response to 87 µM carbachol | AID 1424 | activation, % at 3 µM | 0.18% of 220,000 active;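 active = activation above its plate's cutoff, the mean activation of test wells on that plate plus 3 SD, cut at about 19% in these data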
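Material: zebrafish TRPN1-YFP in HEK293 cells. Doses: one dose of 3 µM, 0.3% DMSO. Incubation: dye 1 h 37 °C plus 30 min RT. Measured by: intracellular calcium fluorescence with Fluo-8.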
V1aR counter = counter-screen for oxytocin receptor agonists: human V1a receptor agonists | activation, % at 3 µM | AID 2797 | 0.25% of 320,000 active | CHO-V1R cells, Fluo-8 calcium fluorescence, agonist mode; 0% DMSO, 100% 3 nM vasopressin;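 active = activation above the mean activation of all tested compounds plus 3 SD, per screening run, cut at about 20% in these data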;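 also: signal is peak over basal fluorescence ratio across a 100 second FLIPR read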
OXTR agonist = agonists of human oxytocin receptor; P30559; CHO-OTR cells, Fluo-8 calcium fluorescence; normalized: DMSO 0%, oxytocin 100%; activation, % at 3 µM; 0.32% of 320,000 active; AID 2435;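 active = activation above the mean of all tested compounds plus 3 SD, cutoff set per screening run, cut at about 20% in these data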;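 also: peak over basal fluorescence ratio from a 100 s FLIPR kinetic read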
TRPML3 ag = human mucolipin-3 channel agonism; Q8TDD5; HEK293 TRPML3-YFP, Fluo-8 calcium fluorescence; 100% = the carbachol control signal; activation, % at 3 µM; 0.29% of 220,000 active; AID 1448;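 active = activation above its plate's cutoff, the mean activation of the plate's test wells plus 3 SD, cut at about 12% in these data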
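system = HEK293 cells stably carrying human TRPML3-YFP | doses = one concentration, 3 µM nominal, 0.3% DMSO | timing = dye loading 1 h 37 °C then 30 min ambient, 125 s read | detection = Fluo-8 calcium dye fluorescence, ex 470-495, em 515-575 nm | benchmarks = high control carbachol 87 µM, low control DMSO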
Large screens that a line does not name were inactive.

COc1cc2nc(/C=C/c3ccc(N(C)C)cc3)sc2cc1SC	OXTR agonist 21
COc1ccc(CNc2ncnc3c2[nH]c2cc(OC)c(OC)cc23)cc1	none
Cc1ccc(-n2nc3c(=O)n(CCCC(=O)N4CCC(C)CC4)nc(C)c3c2C)cc1	none (no result: TRPN1 ag, TRPML3 ag)
Cc1onc(-c2ccccc2)c1C(=O)NNC(=S)NC(=O)c1ccc2c(c1)OCO2	TRPN1 ag 23, V1aR counter 53, OXTR agonist 27, TRPML3 ag 23
NC(=O)c1ccccc1NC(=O)c1ccccc1Cl	none
CCOC(=O)/C(=C/C=C1\Sc2cc(OCC)c(OCC)cc2N1CC)C(C)=O	TRPN1 ag 46, V1aR counter 289, OXTR agonist 248, TRPML3 ag 30
Cc1c(Cl)ccc2c1NC(=O)[C@]21N[C@@H](Cc2ccccc2)[C@H]2C(=O)N(c3ccc(F)cc3)C(=O)[C@H]21	V1aR counter 24, OXTR agonist 27
CCc1ccc(Nc2n[n+](-c3ccccc3)c(-c3c(Cl)cccc3Cl)s2)cc1	V1aR counter 64, OXTR agonist 48 (no result: TRPN1 ag, TRPML3 ag)
COc1cc2cc[n+](Cc3ccc([N+](=O)[O-])cc3)cc2cc1OC	none (no result: TRPN1 ag, TRPML3 ag)
Cc1ccc(N2C(=O)C(Cl)=C(N3CCOCC3)C2=O)c(C)c1	none (no result: TRPN1 ag, TRPML3 ag)
COc1ccc(N=CC2=C(Nc3ccc(OC)cc3)c3c(C)nn(-c4ccccn4)c3CC2)cc1	V1aR counter 21
C/C(=N\NS(=O)(=O)c1ccc([N+](=O)[O-])cc1)c1c[nH]c2ccccc12	none (no result: TRPN1 ag, TRPML3 ag)
O=c1cc(Nc2ccc3c(c2)OCCO3)[nH]c(=O)n1C1CCCCC1	none
CC(C)(C)C(=O)NC(=S)NNC(=O)C(c1ccccc1)c1ccccc1	TRPN1 ag 167.6, V1aR counter 126.8, OXTR agonist 89.0, TRPML3 ag 113.7
COc1ccc(C(=O)NC(=S)NNC(=O)c2ccc(C)cc2)cc1	V1aR counter 108, OXTR agonist 82 (no result: TRPN1 ag, TRPML3 ag)
CCN1/C(=C/C(C)=O)Sc2ccc(OC)cc21	none
CN(c1ccccc1)S(=O)(=O)c1ccc(C(=O)N2CCCC2)cc1	none (no result: TRPN1 ag, TRPML3 ag)
COc1ccc(OC)c2sc(N(CCCN(C)C)C(=O)CCS(=O)(=O)c3ccccc3)nc12	none (no result: TRPN1 ag, TRPML3 ag)
O=C(N/N=C/c1sc(=O)[nH]c1-[n+]1ccccc1)c1ccccc1[O-]	none
O=C(c1ccc(S(=O)(=O)Nc2cccc(C(F)(F)F)c2)cc1)N1CCOCC1	none (no result: TRPN1 ag, TRPML3 ag)
CN(C)c1ccc(/C=C2\SC(=S)N(Nc3ncc(C(F)(F)F)cc3Cl)C2=O)cc1	V1aR counter 91.6, OXTR agonist 72.5
COCc1ccc(C(=O)N2CCCC(CNC(=O)c3ccc(F)cc3)C2)o1 (configuration not stated)	none (no result: TRPN1 ag, TRPML3 ag)
COc1ccc(-c2cn3cc(C(F)(F)F)cc(Cl)c3n2)cc1	OXTR potentiator 11
COCCn1c(C)cc(C(=O)COC(=O)C2CC(=O)N(CCc3ccc(OC)c(OC)c3)C2)c1C (configuration not stated)	none (no result: TRPN1 ag, TRPML3 ag)
Cc1ccc(S(=O)(=O)Nc2ccc(NC(=O)c3c(F)c(F)c(F)c(F)c3F)cc2)cc1	TRPN1 ag 27, V1aR counter 27, OXTR agonist 37
CN1C(=O)/C(=C\c2ccccc2F)Sc2ccc(C(=O)NC3CCN(Cc4ccccc4)CC3)cc21	none (no result: TRPN1 ag, TRPML3 ag)
O=[N+]([O-])c1ccc(NC(=S)NCCc2ccccc2)cc1	TRPN1 ag 19, TRPML3 ag 12
Cc1cccc(C)c1NC(=O)COC(=O)c1c2c(nc3ccccc13)/C(=C\c1ccc3c(c1)OCO3)CCC2	TRPN1 ag 134.6, V1aR counter 51.5, OXTR agonist 52.2, TRPML3 ag 39.5
C[C@H](CO)N1C[C@H](C)[C@@H](CN(C)C(=O)Nc2ccc(C(F)(F)F)cc2)Oc2ccc(NC(=O)Cc3ccccc3)cc2C1=O	none (no result: TRPN1 ag, TRPML3 ag)
CCN1C/C(=C/c2ccc(N3CCOCC3)cc2)C(=O)/C(=C/c2ccc(N3CCOCC3)cc2)C1	V1aR counter 21.6, OXTR agonist 25.7
Cc1ccc(NC(=S)NNc2ncc(C(F)(F)F)cc2Cl)c(C)c1	none
Cc1cnc(NC(=O)Cc2ccc(Br)cc2)s1	none (no result: TRPN1 ag, TRPML3 ag)
FC(F)(F)c1cnc(NNC(=S)Nc2ccc(Cl)cc2)c(Cl)c1	TRPN1 ag 26, TRPML3 ag 18
CCN(CC)c1ccc2c(-c3ccc(S(=O)(=O)O)cc3S(=O)(=O)[O-])c3ccc(=[N+](CC)CC)cc-3oc2c1	V1aR counter 180, OXTR agonist 266 (no result: TRPN1 ag, TRPML3 ag)
CC(COc1ccc(/C=C/c2ccccc2)cc1)[N+](C)(C)C (configuration not stated)	none (no result: TRPN1 ag, TRPML3 ag)
N#CC(C#N)=C1C=C2C=C(N3CCCCC3)CCC2CC1 (configuration not stated)	TRPN1 ag active, V1aR counter 617, OXTR agonist 921, TRPML3 ag 380
CCCCNC(=S)Nc1ccc([N+](=O)[O-])cc1	TRPN1 ag 21.5
COc1ccc(N(CC(=O)NC2CCS(=O)(=O)C2)S(=O)(=O)c2cc(C)ccc2C)cc1 (configuration not stated)	none (no result: TRPN1 ag, TRPML3 ag)
CC1(c2ccc(OC(F)F)cc2)NC(=O)N(CC(=O)Nc2cccc(F)c2)C1=O (configuration not stated)	V1aR counter 31, OXTR agonist 53 (no result: TRPN1 ag, TRPML3 ag)
O=C(COc1ccc(Cl)cc1)Nc1ncc([N+](=O)[O-])s1	TRPN1 ag 30, TRPML3 ag 20 (no result: OXTR potentiator, V1aR counter, OXTR agonist)
COCc1ccc(CN2CCC(C(=O)Nc3cccc(-c4cccc(Cl)c4)c3)CC2)o1	V1aR counter 28, OXTR agonist 23 (no result: TRPN1 ag, TRPML3 ag)
O=C(COc1ccc(-c2nnco2)cc1)NCc1ccccc1Cl	none
CCC1(c2ccc(F)cc2)NC(=O)N(CC(=O)Nc2cccnc2Cl)C1=O (configuration not stated)	V1aR counter 30.2, OXTR agonist 23.0 (no result: TRPN1 ag, TRPML3 ag)
CCOC(=O)Cc1csc(NC(=O)C(C)c2ccc([N+](=O)[O-])cc2)n1 (configuration not stated)	TRPN1 ag 22, V1aR counter 26, OXTR agonist 27, TRPML3 ag 16
CCCCOc1ccc(C(=O)OCC(=O)Nc2cc(C)on2)cc1	TRPN1 ag 94, TRPML3 ag 88
Nc1nc2ccccc2n1CCOc1ccc(Cl)cc1	none (no result: TRPN1 ag, TRPML3 ag)
CCCCN(C)C1=CC2=CC(=C(C#N)C#N)CCC2CC1 (configuration not stated)	TRPN1 ag 239, V1aR counter 873, OXTR agonist 771, TRPML3 ag 225
CC(NC(=O)c1ccc(Cl)cc1Cl)C(c1ccccc1)N1CCOCC1 (configuration not stated)	none
O=C1NCCOC(=O)[C@@H](Cc2ccc(F)cc2)C/C=C\C[C@@H]1CC(=O)N(CCO)Cc1ccccc1	none (no result: TRPN1 ag, TRPML3 ag)
CCOC(=O)/C(=C\C=C1/Sc2cc(OCC)c(OCC)cc2N1CC)C(C)=O	TRPN1 ag 74, V1aR counter 92, OXTR agonist 148, TRPML3 ag 46
CCCCCCCCCCOC(=O)Cn1c(COc2ccccc2)[n+](C)c2ccccc21	V1aR counter 52.9, OXTR agonist 26.9 (no result: TRPN1 ag, TRPML3 ag)
C=CCN(C(=O)c1ccc2snnc2c1)c1ccccc1	none (no result: TRPN1 ag, TRPML3 ag)
C=CCN1C(=O)/C(=C/C=C2/N(CC)c3ccc(S(=O)(=O)N(C)C)cc3N2CC)SC1=S	V1aR counter 26.3, OXTR agonist 29.6
O=C(NNC(=S)NC(=O)c1sc2ccccc2c1Cl)c1ccc(Cl)cc1	V1aR counter 57, OXTR agonist 46
COc1cccc(OCC(O)CN2CCC(CN3C(=O)c4cccc5cccc(c45)C3=O)CC2)c1 (configuration not stated)	none
COc1cc(/C=C/C(=O)c2ccc3c(c2)OCO3)cc(Cl)c1O	V1aR counter 98, OXTR agonist 70 (no result: TRPN1 ag, TRPML3 ag)
CCOc1ccccc1C(=O)NCC(=O)NNC(=O)c1cccc(S(=O)(=O)Nc2ccc(OC)cc2)c1	none (no result: TRPN1 ag, TRPML3 ag)
O=S(=O)(/N=S1/CC=CCN1S(=O)(=O)c1ccccc1)c1ccccc1 (configuration not stated)	V1aR counter 31, OXTR agonist 29
O=C(Nc1ccccc1F)C1COc2ccccc2O1 (configuration not stated)	none (no result: TRPN1 ag, TRPML3 ag)
